Data: publication PMC4529372 (Biological psychiatry, 2015)

Tests used:
hmGluR2/hCaR* = assay: fluorescence-based functional assay, HEK […] cells; type: cell-based, Homo sapiens; details: read-out: Effect; positive allosteric modulator; with 0.02 μM DCG-IV as agonist
Adenosine A3 = target: T1, Adenosine A3 (Homo sapiens, UniProt P0DMS8); assay: radioligand binding displacement; details: read-out: % inhibition at 10 μM
T1 sequence (P0DMS8 1-318): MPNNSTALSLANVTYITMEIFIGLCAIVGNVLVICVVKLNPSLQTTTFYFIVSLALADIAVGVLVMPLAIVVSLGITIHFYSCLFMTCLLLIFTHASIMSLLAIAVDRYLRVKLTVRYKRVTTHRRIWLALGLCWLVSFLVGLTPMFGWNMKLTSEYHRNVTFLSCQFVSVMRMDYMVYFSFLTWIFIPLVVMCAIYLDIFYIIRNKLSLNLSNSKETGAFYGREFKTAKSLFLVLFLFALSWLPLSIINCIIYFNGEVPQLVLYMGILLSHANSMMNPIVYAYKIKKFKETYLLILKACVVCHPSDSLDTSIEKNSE
Method in brief: (§1)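 Off-target screen by radioligand binding displacement, run per published methods with reference standards in each assay. […] Recombinant human targets were expressed in CHO-K1 cells (A3, dopamine transporter), Sf9 insect cells (α2A), CHO cells (DOP) and MDCK cells (norepinephrine transporter). IC50, where determined, came from non-linear least-squares regression.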

[1] = target: Norepinephrine transporter (Homo sapiens, UniProt P23975); assay: radioligand binding displacement
Norepinephrine transporter, sequence (P23975 whole entry): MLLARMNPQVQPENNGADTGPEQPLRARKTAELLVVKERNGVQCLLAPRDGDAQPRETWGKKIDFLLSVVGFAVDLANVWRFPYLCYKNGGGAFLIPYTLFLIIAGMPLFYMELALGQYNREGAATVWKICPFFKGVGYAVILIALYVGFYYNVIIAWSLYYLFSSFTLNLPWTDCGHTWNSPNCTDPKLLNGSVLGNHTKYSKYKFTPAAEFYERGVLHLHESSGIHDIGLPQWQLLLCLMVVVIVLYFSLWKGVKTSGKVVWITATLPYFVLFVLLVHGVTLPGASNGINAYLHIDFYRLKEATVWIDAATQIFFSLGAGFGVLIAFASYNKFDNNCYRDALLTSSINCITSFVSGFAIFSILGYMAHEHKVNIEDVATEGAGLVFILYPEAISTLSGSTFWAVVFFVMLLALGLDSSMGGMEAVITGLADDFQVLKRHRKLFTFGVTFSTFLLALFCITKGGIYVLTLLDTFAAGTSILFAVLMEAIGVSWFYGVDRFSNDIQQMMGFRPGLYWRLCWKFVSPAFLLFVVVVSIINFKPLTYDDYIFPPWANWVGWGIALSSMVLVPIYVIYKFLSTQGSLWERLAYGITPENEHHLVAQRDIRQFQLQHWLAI
Method in brief: as §1

EC50 (hmGluR2/hCaR*): 285 ± 20 nM
inhibition at 10 µM (Adenosine A3): 51%
IC50 [1]: 4730 nM
Structure (SMILES): Cc1cc(-c2nc(CN3CCNCC3)no2)cc2c1C(=O)N(Cc1ccc(OC(F)(F)F)cc1)C2 [AZD8529, 7-methyl-5-(3-piperazin-1-ylmethyl-[1,2,4]oxadiazol-5-yl)-2-(4-trifluoromethoxybenzyl)-2,3-dihydroisoindol-1-one]
